From ChEMBL document CHEMBL2401723, “Optimization of the electrophile of chloronitrobenzamide leads active against Trypanosoma brucei” (Bioorg Med Chem Lett, 2013)
In brackets after ≈: the same amount, converted by molar mass.

What was measured:
[1] = tested on: Trypanosoma brucei brucei; assay: Antitrypanosomal activity against Trypanosoma brucei brucei assessed as parasite growth inhibition; format: functional, organism-based
HepG2 = assay: Cytotoxicity against human HepG2 cells assessed as growth inhibition after 72 hrs by Cell-Titer Glo assay; format: cell-based; conditions: HepG2, 72 h
Procedure, shortened: (§1)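 Human cell lines (Raji Burkitt's lymphoma, BJ immortalized foreskin fibroblast, HEK293 embryonic kidney, HepG2) exposed 72 h to a 10-point threefold dilution series by pin transfer, lowest final 0.5 nM, final DMSO 0.2%; proliferation run in triplicate, EC50 derived.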

BJ = assay: Cytotoxicity against human BJ cells assessed as growth inhibition after 72 hrs by Cell-Titer Glo assay; format: cell-based; procedure, shortened: as §1
[2] = Half life in human liver microsomes; format: ADME, Microsome
HEK293 = assay: Cytotoxicity against HEK293 cells assessed as growth inhibition after 72 hrs by Cell-Titer Glo assay; format: cell-based; conditions: Homo sapiens, HEK293, 72 h; procedure, shortened: as §1
[3] = tested on: Trypanosoma brucei brucei; assay: Antitrypanosomal activity against Trypanosoma brucei brucei assessed as parasite growth inhibition after 48 hrs by Cell-Titer Glo assay; format: functional, organism-based
[4] = Half life in mouse liver microsomes; format: ADME, Microsome
[5] = Permeability of the compound by PAMPA; format: ADME; conditions: for Papp: read-out: permeability
Procedure, shortened: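 Passive permeability by parallel artificial membrane assay (pION implementation), measured against PBS pH 7.4 sink buffer.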

[6] = tested on: Trypanosoma brucei rhodesiense; assay: Antitrypanosomal activity against wild type Trypanosoma brucei rhodesiense STIB900 assessed as parasite growth inhibition after 48 hrs by Cell-Titer Glo assay; format: functional, organism-based; conditions: STIB900, 48 h
Procedure, shortened: (§2)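 Parasites exposed to a 10-point threefold dilution series added by pin transfer, lowest final concentration 0.5 nM, final DMSO 0.2%; EC50 from the series, mean of two experiments.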

[7] = tested on: Trypanosoma brucei gambiense; assay: Antitrypanosomal activity against Trypanosoma brucei gambiense STIB930 assessed as parasite growth inhibition after 48 hrs by Cell-Titer Glo assay; format: functional, organism-based; conditions: STIB930, 48 h; procedure, shortened: as §2
[8] = Kinetic solubility in PBS buffer at pH 7.4 after 18 hrs by UV-spectroscopic analysis; format: physicochemical; conditions: for solubility kinetic at 18 h: PBS buffer, pH 7.4, read-out: Kinetic_solubility
Raji = assay: Cytotoxicity against human Raji cells assessed as growth inhibition after 72 hrs by Cell-Titer Glo assay; format: cell-based; procedure, shortened: as §1

| Structure (SMILES) | EC50 [1] [µM] | half-life [2] [h] | EC50 [3] [µM] | half-life [4] [h] | Papp [5] [×10⁻⁶ cm/s] | EC50 [6] [µM] | EC50 [7] [µM] | solubility kinetic at 18 h [8] [µM] | permeability [5] [×10⁻⁶ cm/s] | Kinetic_solubility ([8]; buffer, pH 7.4, 18 h, BLD = below limit of detection) | EC50 (HepG2) [µM] | EC50 (BJ) [µM] | EC50 (HEK293) [µM] | EC50 (Raji) [µM] |
| --- | --- | --- | --- | --- | --- | --- | --- | --- | --- | --- | --- | --- | --- | --- |
| Cc1ccc(-c2nc3ccccc3s2)cc1NC(=O)c1cc([N+](=O)[O-])c(N2CCNCC2)cc1Cl | 0.027 |  |  |  |  |  |  |  |  |  |  |  |  |  |
| Cc1ccc(-c2nc3ccccc3o2)cc1NC(=O)c1cnccc1Cl |  |  | 0.18 |  | 646 | 0.12 | 0.17 | 0.51 (≈ 0.186 µg/mL) |  |  | > 25 | > 25 | > 25 | > 25 |
| COc1ccc(-c2nc3ccccc3o2)cc1NC(=O)c1cnccc1Cl |  |  | 0.2 |  | 391 |  |  | 1.68 (≈ 0.638 µg/mL) |  |  | > 25 | > 25 | > 25 | > 25 |
| O=C(Nc1cc(-c2nc3ccccc3o2)ccc1F)c1cnccc1Cl |  |  | 0.44 |  | 258 |  |  | 0.13 (≈ 0.0478 µg/mL) |  |  | > 25 | > 25 | > 25 | > 25 |
| O=C(Nc1ccc(F)c(-c2nc3ccccc3o2)c1)c1cnccc1Cl |  |  | 0.12 |  | 305 | 0.05 | 0.12 | 0.67 (≈ 0.246 µg/mL) |  |  | > 25 | > 25 | > 25 | > 25 |
| C/C=C/C(=O)Nc1cccc(-c2nc3ccccc3s2)c1 |  |  | > 33 |  |  |  |  | 0.11 (≈ 0.0324 µg/mL) | 1640 |  | > 25 | > 25 | > 25 | > 25 |
| O=C(O)/C=C/C(=O)Nc1cccc(-c2nc3ccccc3s2)c1 |  |  | > 33 |  | 4 |  |  | 56 (≈ 18.2 µg/mL) |  |  | > 25 | > 25 | > 25 | > 25 |
| CN(C)CCC(=O)Nc1cccc(-c2nc3ccccc3s2)c1 |  |  | > 33 |  |  |  |  | 56 (≈ 18.2 µg/mL) | 2080 |  | 21 | > 25 | > 25 | > 25 |
| CC(C)(CCl)C(=O)Nc1cccc(-c2nc3ccccc3s2)c1 |  |  | > 33 |  | 891 |  |  |  |  | BLD | > 25 | > 25 | > 25 | > 25 |
| O=C(Nc1ccc(Cl)cc1)c1cc([N+](=O)[O-])ccc1Cl |  |  | 0.92 |  | 536 |  |  | 3 (≈ 0.933 µg/mL) |  |  | > 25 | > 25 | > 25 | > 25 |

Continued, in another order:

| EC50 [1] [µM] | half-life [2] [h] | EC50 [3] [µM] | half-life [4] [h] | Papp [5] [×10⁻⁶ cm/s] | EC50 [6] [µM] | EC50 [7] [µM] | solubility kinetic at 18 h [8] [µM] | permeability [5] [×10⁻⁶ cm/s] | Kinetic_solubility ([8]; buffer, pH 7.4, 18 h, BLD = below limit of detection) | Structure (SMILES) | EC50 (HepG2) [µM] | EC50 (BJ) [µM] | EC50 (HEK293) [µM] | EC50 (Raji) [µM] |
| --- | --- | --- | --- | --- | --- | --- | --- | --- | --- | --- | --- | --- | --- | --- |
|  | 3.7 | 0.058 | 0.58 | 791 | 0.055 | 0.058 | 0.14 (≈ 0.0532 µg/mL) |  |  | Cc1ccc(-c2nc3ccccc3s2)cc1NC(=O)c1cnccc1Cl | > 25 | > 25 | > 25 | > 25 |
|  |  | 0.12 |  | 121 |  |  | 0.34 (≈ 0.135 µg/mL) |  |  | COc1ccc(-c2nc3ccccc3s2)cc1NC(=O)c1cnccc1Cl | > 25 | > 25 | > 25 | 13 |
|  |  | 0.18 |  | 306 |  |  | 0.18 (≈ 0.0691 µg/mL) |  |  | O=C(Nc1cc(-c2nc3ccccc3s2)ccc1F)c1cnccc1Cl | > 25 | > 25 | > 25 | > 25 |
|  | > 4 | 0.12 | > 4 | 21 | 0.018 | 0.038 | 0.08 (≈ 0.0307 µg/mL) |  |  | O=C(Nc1ccc(F)c(-c2nc3ccccc3s2)c1)c1cnccc1Cl | > 25 | > 25 | > 25 | > 25 |
|  |  | > 33 |  | 797 |  |  | 0.18 (≈ 0.0505 µg/mL) |  |  | C=CC(=O)Nc1cccc(-c2nc3ccccc3s2)c1 | > 25 | > 25 | > 25 | > 25 |
|  |  | > 33 |  | 987 |  |  | 0.42 (≈ 0.124 µg/mL) |  |  | C=C(C)C(=O)Nc1cccc(-c2nc3ccccc3s2)c1 | > 25 | > 25 | > 25 | > 25 |
|  |  | 0.12 |  | 660 |  |  | 1 (≈ 0.303 µg/mL) |  |  | O=C(CCl)Nc1cccc(-c2nc3ccccc3s2)c1 | 16 | 8.5 | 10 | 1.7 |
|  |  | 1.2 |  | 769 |  |  | 0.83 (≈ 0.263 µg/mL) |  |  | CC(Cl)C(=O)Nc1cccc(-c2nc3ccccc3s2)c1 (stereo not drawn) | > 25 | > 25 | > 25 | > 25 |
|  |  | 0.3 |  | 732 | 0.062 | 0.061 | 0.32 (≈ 0.117 µg/mL) |  |  | O=C(Nc1cccc(-c2nc3ccccc3s2)c1)c1cnccc1Cl | > 25 | > 25 | > 25 | 12 |
|  |  | 25 |  | 677 |  |  | 0.52 (≈ 0.19 µg/mL) |  |  | O=C(Nc1cccc(-c2nc3ccccc3s2)c1)c1cccnc1Cl | > 25 | > 25 | > 25 | > 25 |
|  |  | 11 |  | 104 |  |  | 0.35 (≈ 0.14 µg/mL) |  |  | O=C(Nc1cccc(-c2nc3ccccc3s2)c1)c1ccc(Cl)nc1Cl | > 25 | > 25 | > 25 | > 25 |
|  |  | 20 |  | 478 |  |  | 0.74 (≈ 0.271 µg/mL) |  |  | O=C(Nc1cccc(-c2nc3ccccc3s2)c1)c1ccnc(Cl)c1 | > 25 | > 25 | > 25 | > 25 |
|  |  | 24 |  | 563 |  |  | 0.32 (≈ 0.117 µg/mL) |  |  | O=C(Nc1cccc(-c2nc3ccccc3s2)c1)c1ccncc1Cl | > 25 | > 25 | > 25 | > 25 |
|  |  | 13 |  | 42 |  |  | 0.45 (≈ 0.185 µg/mL) |  |  | O=C(Nc1cccc(-c2nc3ccccc3s2)c1)c1cc([N+](=O)[O-])cnc1Cl | > 25 | > 25 | > 25 | 8.4 |
|  |  | 18 |  | 133 |  |  | 0.94 (≈ 0.35 µg/mL) |  |  | O=C(Nc1cccc(-c2nc3ccccc3s2)c1)c1cnc(Cl)s1 | > 25 | > 25 | > 25 | > 25 |
